According to article PMC12707241 (RSC Chemical Biology, 2025):
Read-outs that look alike come from different tables or passages of the source.

Assays:
[1] = test system: SIRT5; conditions: cited from earlier work
[2] = test system: SIRT5; conditions: cited from earlier work; remark: listed apart in the source
[3] = test system: HEK293 cells; experiment: Intracellular NAD+ level, HEK293 cells; format: cell-based, human; conditions: HEK293, 1 mM, 6 h
Summary of the method: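 HEK293 cells (DMEM, 10% FBS, 37 °C, 5% CO2) incubated with 1 mM NR or NARH for 6 h. Harvested, counted by hemocytometer, pelleted, and extracted in ice-cold 7% perchloric acid (three vortex/ice-sonication cycles). NAD+ measured by enzymatic cycling assay. Three independent experiments ± SD; Student's t-test.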

[4] = physiological NAM concentrations

Structure (SMILES) | effect on deacetylase activity of SIRT5 [1, 4] | effect on desuccinylase activity of SIRT5 [2, 4] | effect on deacetylase activity of SIRT5 [1] | effect on desuccinylase activity of SIRT5 [2] | intracellular NAD+ content [3]
NC(=O)c1cccnc1 [NAM, nicotinamide] | negligible changes | potently inhibit |  |  | 
NC(=O)c1ccc[n+]([C@@H]2O[C@H](CO)[C@@H](O)[C@H]2O)c1 [NR, nicotinamide riboside] |  |  | selectively activates | negligible changes | nearly two-fold increase
